# Laboratory results from ChEMBL document CHEMBL3745659, “Synthesis and Characterization of 4,11-Diaminoanthra[2,3-b]furan-5,10-diones: Tumor Cell Apoptosis through tNOX-Modulated NAD(+)/NADH Ratio and SIRT1” (J Med Chem, 2015).
# Calls of active or inactive are those of the source. The calls are words filed in the database; no cut-off is given here.
# Legend:
# [1] = target: T1, NAD-dependent protein deacetylase sirtuin-1 (Homo sapiens, UniProt Q96EB6); experiment: Inhibition of human recombinant SIRT1 deacetylase activity using Arg-His-Lys-Lys(epsilon-acetyl)-AMC as substrate incubated for 45 mins by fluorescence analysis
# T1 sequence (Q96EB6 whole entry): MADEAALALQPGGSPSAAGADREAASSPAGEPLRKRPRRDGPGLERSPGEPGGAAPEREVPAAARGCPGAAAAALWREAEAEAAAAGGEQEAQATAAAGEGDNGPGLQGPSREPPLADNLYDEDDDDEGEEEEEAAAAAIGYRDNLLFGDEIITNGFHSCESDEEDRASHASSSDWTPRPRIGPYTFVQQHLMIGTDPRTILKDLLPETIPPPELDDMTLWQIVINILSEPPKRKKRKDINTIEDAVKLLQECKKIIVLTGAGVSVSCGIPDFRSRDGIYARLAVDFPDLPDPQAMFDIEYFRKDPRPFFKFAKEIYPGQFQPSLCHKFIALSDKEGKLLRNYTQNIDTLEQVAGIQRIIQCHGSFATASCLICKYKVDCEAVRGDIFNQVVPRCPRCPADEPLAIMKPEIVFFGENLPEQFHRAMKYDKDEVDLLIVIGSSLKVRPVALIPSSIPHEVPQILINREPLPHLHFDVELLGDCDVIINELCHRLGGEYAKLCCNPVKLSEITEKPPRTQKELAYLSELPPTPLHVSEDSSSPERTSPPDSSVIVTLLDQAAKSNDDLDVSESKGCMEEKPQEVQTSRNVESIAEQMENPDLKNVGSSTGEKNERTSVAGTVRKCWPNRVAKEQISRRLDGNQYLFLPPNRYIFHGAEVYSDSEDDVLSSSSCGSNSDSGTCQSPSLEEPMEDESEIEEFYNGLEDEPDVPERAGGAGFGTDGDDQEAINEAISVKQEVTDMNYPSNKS
# MRC5 = experiment: Antiproliferative activity against human MRC5 cells after 72 hrs by cell impedance based study; details: MRC5, 72 h
# [2] = Antiproliferative activity against human HCT116 cells after 72 hrs by MTT assay; format: functional, cell-based; details: HCT-116, 72 h
# [3] = Antiproliferative activity against mouse NIH/3T3 cells after 48 hrs by cell impedance based study; details: NIH3T3, 48 h
# AGS [4] = experiment: Downregulation of tNOX protein level in human AGS cells at 0.1 to 0.5 uM after 24 hrs by Western blot analysis; format: functional, cell-based
# K562 [5] = experiment: Resistance index, ratio of IC50 for human K562/4 cells to IC50 for human K562 cells; format: functional
# [6] = Drug uptake in human K562/4 cells at 3 uM incubated for 2 hrs in presence of verapamil by flow cytometric analysis; format: ADME, cell-based; details: k562/4, 2 h
# Procedure, shortened: (§1)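 K562 and K562/4 cells incubated 2 h with 3 µM compound; uptake measured by flow cytometry as ratios (arbitrary units) of mean fluorescence channels of the histograms; verapamil (10 µM), a Pgp transport blocker, added 30 min before compound where used.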
# [7] = Antiproliferative activity against human K562/4 cells after 72 hrs by MTT assay; format: functional, cell-based; details: K562/4, 72 h
# AGS [8] = experiment: Induction of apoptosis in human AGS cells assessed as early apoptotic cells at 0.05 uM after 24 hrs by annexin V-FITC staining-based flow cytometric analysis (Rvb=7.2%); format: functional
# Procedure, shortened: (§2)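 AGS cells exposed to compound for 24 h; Annexin V-FITC staining and flow cytometry used to give percentage of apoptotic cells; mean ± S.E. from at least three independent experiments.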
# Calf thymus DNA [9] = experiment: Binding affinity to calf thymus double stranded DNA assessed as number of base pairs covered by one molecule of compound by spectrophotometric titration method; format: nucleic-acid assay; details: Bos taurus
# K562 [10] = experiment: Drug uptake in human K562 cells at 3 uM incubated for 2 hrs in presence of verapamil by flow cytometric analysis; format: ADME, cell-based; details: k562, 2 h; procedure, shortened: as §1
# [11] = Drug uptake in human K562/4 cells at 3 uM incubated for 2 hrs by flow cytometric analysis; format: ADME, cell-based; details: k562/4, 2 h; procedure, shortened: as §1
# Calf thymus DNA [12] = experiment: Binding affinity to calf thymus double stranded DNA by spectrophotometric titration method; format: nucleic-acid assay; details: Bos taurus
# Procedure, shortened: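 Absorption spectra of compound recorded while double-stranded DNA concentration was increased (spectrophotometric titration); extinction at absorption maxima 540 and 585 nm and band shift followed.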
# AGS [13] = experiment: Increase in intracellular NAD+/NADH ratio in human AGS cells at 5 uM incubated for 5 mins; format: functional, cell-based
# [14] = target: T2, NAD-dependent protein deacetylase sirtuin-1 (Homo sapiens) (UniProt Q96EB6); experiment: Inhibition of human recombinant SIRT1 deacetylase activity using Arg-His-Lys-Lys(epsilon-acetyl)-AMC as substrate at 5 uM incubated for 45 mins by fluorescence analysis
# T2 sequence (whole entry): T1 sequence (Q96EB6 whole entry)
# AGS [15] = experiment: Induction of apoptosis in human AGS cells assessed as late apoptotic cells at 1 uM after 24 hrs by annexin V-FITC staining-based flow cytometric analysis (Rvb=0.3%); format: functional; procedure, shortened: as §2
# AGS [16] = experiment: […] in human AGS cells assessed as downregulation of beta-catenin after 24 hrs by Western blot analysis; format: functional, cell-based
# L1210 = experiment: Antiproliferative activity against mouse L1210 cells after 72 hrs by MTT assay; details: L1210, 72 h
# AGS [17] = experiment: Upregulation of phosphorylated p53 level in human AGS cells at 1 and 5 uM after 24 hrs by Western blot analysis; format: functional, cell-based
smiles,measurement,setting,value
CNCCNc1c2c(c(NCCNC)c3occc13)C(=O)c1ccccc1C2=O,IC50,[1],3930 nM
same,IC50,MRC5,780 nM
same,IC50,[2],100 nM
same,IC50,[3],230 nM
same,Activity,AGS [4],Active
same,Ratio IC50,K562 [5],0.71
same,Drug uptake,[6],Active
same,IC50,[7],150 nM
same,Activity,AGS [8],13%
same,Activity,Calf thymus DNA [9],3
same,Drug uptake,K562 [10],Active
same,Drug uptake,[11],Active
same,Ka,Calf thymus DNA [12],2.5 ×10⁶ /M
same,Activity,AGS [13],inactive
same,inhibition,[14],Active
same,Activity,AGS [15],1.3%
same,Activity,AGS [16],Active
same,IC50,L1210,100 nM
same,Activity,AGS [17],Active
